TRPC4 PAM: allosterically enhances the mouse TRPC4 cation channel; Q9QUQ5; HEK293 TRPC4beta/mu-opioid, DAMGO EC20, Fluo-4 Ca2+ flux; active compounds read high; B-score at 10 µM; hit rate 0.42% among 310,000; AID 2227;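 active = B-score of calcium response area above 5 SD of library B-scores, with initial fluorescence ratio within 5 SD of library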;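 note: B-score of integrated fluorescence ratio over time as area under calcium response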
Target sequence (Q9QUQ5 whole entry, looked up): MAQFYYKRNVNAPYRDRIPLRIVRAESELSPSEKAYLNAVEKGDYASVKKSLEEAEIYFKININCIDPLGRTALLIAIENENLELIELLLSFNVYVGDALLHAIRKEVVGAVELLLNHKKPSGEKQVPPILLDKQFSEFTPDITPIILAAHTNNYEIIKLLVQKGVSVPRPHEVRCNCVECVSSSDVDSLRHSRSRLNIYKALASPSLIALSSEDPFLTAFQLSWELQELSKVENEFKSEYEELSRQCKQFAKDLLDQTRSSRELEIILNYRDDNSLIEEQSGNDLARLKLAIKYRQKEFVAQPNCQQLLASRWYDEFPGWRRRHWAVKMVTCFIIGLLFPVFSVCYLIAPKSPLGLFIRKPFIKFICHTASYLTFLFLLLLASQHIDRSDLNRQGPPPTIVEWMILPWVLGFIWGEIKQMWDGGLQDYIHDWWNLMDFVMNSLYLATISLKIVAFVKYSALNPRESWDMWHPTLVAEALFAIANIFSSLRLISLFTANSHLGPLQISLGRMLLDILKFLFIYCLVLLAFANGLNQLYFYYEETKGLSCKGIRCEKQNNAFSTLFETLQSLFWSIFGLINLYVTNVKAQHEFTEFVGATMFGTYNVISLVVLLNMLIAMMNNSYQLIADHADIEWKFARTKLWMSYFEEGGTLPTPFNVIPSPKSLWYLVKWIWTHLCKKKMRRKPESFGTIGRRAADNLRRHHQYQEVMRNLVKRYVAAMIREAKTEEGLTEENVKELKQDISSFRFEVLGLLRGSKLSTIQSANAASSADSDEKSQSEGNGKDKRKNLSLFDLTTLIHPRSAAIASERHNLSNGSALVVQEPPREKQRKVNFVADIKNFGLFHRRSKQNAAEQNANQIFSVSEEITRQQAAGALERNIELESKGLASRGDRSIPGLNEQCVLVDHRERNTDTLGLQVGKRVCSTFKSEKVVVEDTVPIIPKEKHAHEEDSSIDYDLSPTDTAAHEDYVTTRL
TRPC4 agonist: TRPC4 (mouse) channel activation | AID 2237 | hit rate 0.49% among 310,000 | HEK293 TRPC4beta/mu-opioid, Fluo4 calcium fluorescence; active compounds read high | B-score at 10 µM | Q9QUQ5;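 active = B-score above 5 SD of library B-scores, and initial fluorescence ratio not above library mean plus 5 SD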;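 note: positive B-score marks a calcium rise read as TRPC4 activation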
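System – HEK293 cells stably co-expressing mouse TRPC4beta and mu-opioid receptor · Signal – Fluo4 calcium-sensitive dye fluorescence, kinetic, 1 Hz baseline · Benchmarks – buffer (low) and maximal DAMGO (high) · Read-out – B score of integrated fluorescence ratio per well · Incubation – dye loading 45 min room temperature, 110 s kinetic read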
TRPC6 inhibitor: mouse TRPC6 channel inhibition | hit rate 1.1% among 310,000 | Q61143 | HEK293-TRPC6, membrane potential dye, ACh-evoked depolarization; active compounds read low | B-score at 10 µM;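 active = B-score under library mean minus 3 SD, initial fluorescence not abnormally high, positive integrated signal ratio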;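 note: B-score derived from integrated fluorescence ratio over the kinetic read; more negative B-score means stronger inhibition of depolarization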
TRPC6 activator: activators of mouse TRPC6 channel. Q61143. HEK293-TRPC6 membrane potential dye fluorescence; active compounds read high. B-score at 10 µM. hit rate 0.13% among 310,000. AID 2550;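 active = B-score of the integrated fluorescence ratio above library mean plus 3 SD, and starting fluorescence ratio within library mean plus 5 SD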;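 note: higher score means more depolarization so channel activation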
TRPC4 inh: inhibitors of mouse TRPC4 channel. Q9QUQ5. HEK293 TRPC4beta/mu-opioid, DAMGO-evoked Fluo4 calcium flux; active compounds read low. B-score at 10 µM. hit rate 0.39% among 300,000;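 active = B-score over 3 SD under the library average, no early fluorescence shift, positive overall ratio signal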
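Signal: kinetic Fluo4 fluorescence imaging of calcium influx. Material: stable TRPC4beta/mu-opioid receptor HEK293 cells. Probe or stimulus: DAMGO in two steps, submaximal then maximal.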
TRPC4 sel inh 2: mouse TRPC4 off-target activity of TRPC6 inhibitors, second screen; shares compounds with TRPC6 inhibitor; HEK293 TRPC4/MOR, membrane potential dye fluorescence; channel activated by saturating DAMGO dose; inhibition, % at 10 µM; hit rate 42% among 920; AID 2776;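 active = compounds whose fluorescence signal differed from control wells by over 3 SD, either direction, in both duplicate plates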
TRPC4 spec: tests whether TRPC6 inhibitors also affect mouse TRPC4. shares compounds with TRPC6 inhibitor. HEK293 TRPC4/mu-opioid, membrane potential fluorescence. activity change, negative = inhibition, % at 10 µM. hit rate 61% among 920. AID 2777;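 active = rise or fall in signal beyond 3 SD of buffer-only wells in both replicate plates, either sign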;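 note: integrated kinetic ratio of fluorescence range over baseline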
HEK293 MPD ctr 2-1: second check of TRPC6 inhibitor effects in parental HEK293 cells | shares compounds with TRPC6 inhibitor | parental HEK293 membrane potential dye fluorescence; maximal acetylcholine challenge after compound addition | signal change vs control, % at 10 µM | hit rate 31% among 920 | AID 2779;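 active = membrane potential signal moving either way by over 3 SD of the maximum-effect control, in both duplicate plates, meaning non-specific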
HEK293 MPD ctr-1: checks TRPC6 inhibitor effects in parental HEK293 cells | shares compounds with TRPC6 inhibitor | parental HEK293 membrane potential dye fluorescence | membrane potential signal change, % at 10 µM | hit rate 60% among 920 | AID 2780;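 active = membrane potential signal shifting up or down by more than 3 SD of buffer-only wells, on both duplicate plates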
HEK293 MPD ctr-2: checks TRPC6 modulator effects in parental HEK293 cells | shares compounds with TRPC6 inhibitor | membrane potential dye fluorescence | membrane potential signal change, % at 10 µM | hit rate 51% among 2,400;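 active = membrane potential signal moves up or down beyond 5 SD from buffer-only wells, on both duplicate plates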
HEK293 MPD ctr 2-2: second counter-screen for TRPC6 modulators: effect in parental HEK293 cells | hit rate 14% among 2,400 | membrane potential dye fluorescence; after compound, maximal acetylcholine stimulation | inhibition, % at 10 µM | AID 488926 | shares compounds with TRPC6 inhibitor;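 active = membrane potential signal drops by more than 5 SD from the mean control signal, in both duplicate plates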;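 note: plate controls were acetylcholine ECmax control wells for no effect and buffer only wells for full effect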
TRPC4/MOR mod: mouse TRPC4 off-target activity of TRPC6 modulators; shares compounds with TRPC6 inhibitor; HEK293 TRPC4/mu-opioid, membrane potential fluorescence; percent change from control (negative = decrease, positive = increase), % at 10 µM; hit rate 69% among 2,400;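 active = membrane potential signal moved up or down beyond 5 SD of buffer control wells, in both duplicate plates, actives on both sides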;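 note: plate controls were assay buffer wells for no effect and DAMGO maximal-effect wells for full effect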
TRPC4/MOR inh 2: second selectivity test of TRPC6 modulators against mouse TRPC4; inhibition, % at 10 µM; shares compounds with TRPC6 inhibitor; HEK293 TRPC4/mu-opioid, membrane potential dye fluorescence; stimulated with maximal-effect DAMGO; AID 488928; hit rate 55% among 2,400;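 active = drop in membrane potential signal beyond 5 SD of the control wells in both duplicate plates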;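 note: TRPC4 counter screen for TRPC6 hits run under conditions tuned for TRPC6 not TRPC4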
TRPC6 inh conf: confirmation of mouse TRPC6 inhibitors; shares compounds with TRPC6 inhibitor; HEK293-TRPC6, membrane potential dye, ACh-evoked depolarization; inhibition, % at 10 µM; hit rate 43% among 3,300; AID 488960;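 active = fluorescence ratio falls more than 5 SD below the full-stimulation control mean, in both duplicate runs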;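 note: integrated fluorescence ratio of peak minus minimum over baseline after agonist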
TRPC6 act confirm: mouse TRPC6 activator confirmation; HEK293-TRPC6 membrane potential dye fluorescence, FDSS; activation, % at 10 µM; AID 488961; hit rate 11% among 2,800; shares compounds with TRPC6 inhibitor;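 active = ratio signal rise beyond 5 SD above unstimulated control wells' mean, seen in both duplicate runs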;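 note: plate controls were buffer EC0 wells for no effect and acetylcholine ECmax response for full effect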
An asterisk follows results filed as active. An excerpt weighted towards active compounds, which were near 2.3% of everything screened.

Results for COc1cccc(CN2CCN(C(=O)c3cccc4ccccc34)CC2)c1 ?
TRPC4 PAM: inactive; TRPC4 agonist: inactive; TRPC6 inhibitor: inactive; TRPC6 activator: 12*; TRPC4 inh: inactive; HEK293 MPD ctr-2: inactive; HEK293 MPD ctr 2-2: inactive; TRPC4/MOR mod: 10%*; TRPC4/MOR inh 2: inactive; TRPC6 inh conf: inactive; TRPC6 act confirm: 33%*

How did O=C(CSc1n[nH]c(-c2cccs2)n1)NCc1cccs1 do in these assays?
TRPC4 PAM: inactive; TRPC4 agonist: inactive; TRPC6 inhibitor: -6.8*; TRPC6 activator: inactive; TRPC4 inh: inactive; TRPC4 sel inh 2: inactive; TRPC4 spec: inactive; HEK293 MPD ctr 2-1: inactive; HEK293 MPD ctr-1: inactive; TRPC6 inh conf: inactive; TRPC6 act confirm: inactive

Results for Cc1cc(OCC(=O)Nc2ccc(S(=O)(=O)N3CCN(C)CC3)cc2)ccc1Cl ?
TRPC4 PAM: inactive; TRPC4 agonist: inactive; TRPC6 inhibitor: inactive; TRPC6 activator: inactive; TRPC4 inh: inactive

What do the screens show for `COC(=O)c1cc(S(=O)(=O)NCc2cc(OC)c(OC)c(OC)c2)cn1C`?
TRPC4 PAM: inactive; TRPC4 agonist: inactive; TRPC6 inhibitor: inactive; TRPC6 activator: inactive; TRPC4 inh: inactive

Results for CCOc1ccc(C(C(=O)NCC2CCCO2)N(Cc2ccccc2)C(=O)c2snc(C(N)=O)c2N)cc1 (stereo not given) ?
TRPC4 PAM: inactive; TRPC4 agonist: inactive; TRPC6 inhibitor: inactive; TRPC6 activator: inactive; TRPC4 inh: inactive

What do the screens show for `Cc1ccc(C2(CCN)CCOC(C(C)C)C2)cc1` (stereo not given)?
TRPC4 PAM: inactive; TRPC4 agonist: inactive; TRPC6 inhibitor: inactive; TRPC6 activator: inactive; TRPC4 inh: inactive

Results for CC(=O)N1CCc2cc(S(=O)(=O)CCC(=O)N(C)c3cc(C)ccc3C)ccc21 ?
TRPC4 PAM: inactive; TRPC4 agonist: inactive; TRPC6 inhibitor: inactive; TRPC6 activator: inactive; TRPC4 inh: inactive

How did Fc1cccc(CCN2CCNC[C@@H]2Cc2ccccc2)c1 do in these assays?
TRPC4 PAM: inactive; TRPC4 agonist: inactive; TRPC6 inhibitor: -5.4*; TRPC6 activator: inactive; TRPC4 inh: inactive; HEK293 MPD ctr-2: inactive; HEK293 MPD ctr 2-2: inactive; TRPC4/MOR mod: inactive; TRPC4/MOR inh 2: 39%*; TRPC6 inh conf: inactive; TRPC6 act confirm: inactive

What do the screens show for `CC1=C(C(=O)OC(C)C)C(c2cccc(F)c2)N2C(=O)C(C)SC2=N1` (stereo not given)?
TRPC4 PAM: inactive; TRPC4 agonist: inactive; TRPC6 inhibitor: -6*; TRPC6 activator: inactive; TRPC4 inh: inactive; HEK293 MPD ctr-2: inactive; HEK293 MPD ctr 2-2: inactive; TRPC4/MOR mod: 13%*; TRPC4/MOR inh 2: inactive; TRPC6 inh conf: inactive; TRPC6 act confirm: inactive

Results for NC(=O)N/N=C/c1coc2ccc3ccccc3c2c1=O ?
TRPC4 PAM: inactive; TRPC4 agonist: inactive; TRPC6 inhibitor: -5*; TRPC6 activator: inactive; TRPC4 inh: inactive; HEK293 MPD ctr-2: -62%*; HEK293 MPD ctr 2-2: inactive; TRPC4/MOR mod: -16%*; TRPC4/MOR inh 2: inactive; TRPC6 inh conf: inactive; TRPC6 act confirm: inactive

What do the screens show for `COc1cc2nc(N(CCCN(C)C)C(=O)c3ccc(S(=O)(=O)N4CCc5ccccc54)cc3)sc2cc1OC`?
TRPC4 PAM: inactive; TRPC4 agonist: inactive; TRPC6 inhibitor: inactive; TRPC6 activator: inactive; TRPC4 inh: inactive

Results for O=C(NNS(=O)(=O)c1ccc(F)cc1)C1CCN(S(=O)(=O)c2ccccc2)CC1 ?
TRPC4 PAM: inactive; TRPC4 agonist: inactive; TRPC6 inhibitor: inactive; TRPC6 activator: inactive; TRPC4 inh: inactive

Results for CCN(CC)CC#CCC(O)(c1ccccc1)c1ccccc1 ?
TRPC4 PAM: inactive; TRPC4 agonist: inactive; TRPC6 inhibitor: inactive; TRPC6 activator: inactive; TRPC4 inh: inactive

How did COc1cc(/C=N/Nc2nc(N3CCCC3)nc(N3CCCC3)n2)ccc1OCc1ccccc1F do in these assays?
TRPC4 PAM: inactive; TRPC4 agonist: inactive; TRPC6 inhibitor: -7.4*; TRPC6 activator: inactive; TRPC4 inh: inactive; TRPC4 sel inh 2: inactive; TRPC4 spec: -14%*; HEK293 MPD ctr 2-1: inactive; HEK293 MPD ctr-1: inactive; TRPC6 inh conf: inactive; TRPC6 act confirm: inactive

What do the screens show for `CN(C)CCNc1cc(-c2ccncc2)nc2ccccc12`?
TRPC4 PAM: 15*; TRPC4 agonist: inactive; TRPC6 inhibitor: -11*; TRPC6 activator: inactive; TRPC4 inh: inactive; HEK293 MPD ctr-2: -328%*; HEK293 MPD ctr 2-2: 90%*; TRPC4/MOR mod: -81%*; TRPC4/MOR inh 2: 78%*; TRPC6 inh conf: 75%*; TRPC6 act confirm: inactive

Results for COc1ccc2[nH]c3c(c2c1)CCNC3C1CC=C(C)CC1 (stereo not given) ?
TRPC4 PAM: inactive; TRPC4 agonist: inactive; TRPC6 inhibitor: -6.3*; TRPC6 activator: inactive; TRPC4 inh: inactive; HEK293 MPD ctr-2: inactive; HEK293 MPD ctr 2-2: inactive; TRPC4/MOR mod: inactive; TRPC4/MOR inh 2: 56%*; TRPC6 inh conf: 36%*; TRPC6 act confirm: inactive

Screening data (PubChem)
